Experiments:
[1] = target: T1, Adenosine receptor A2b (Homo sapiens, UniProt P29275); test: Antagonist activity at human adenosine A2B receptor expressed in CHO cells assessed as inhibition of adenosine-induced cAMP production; format: functional, cell-based
T1 sequence (P29275 whole entry): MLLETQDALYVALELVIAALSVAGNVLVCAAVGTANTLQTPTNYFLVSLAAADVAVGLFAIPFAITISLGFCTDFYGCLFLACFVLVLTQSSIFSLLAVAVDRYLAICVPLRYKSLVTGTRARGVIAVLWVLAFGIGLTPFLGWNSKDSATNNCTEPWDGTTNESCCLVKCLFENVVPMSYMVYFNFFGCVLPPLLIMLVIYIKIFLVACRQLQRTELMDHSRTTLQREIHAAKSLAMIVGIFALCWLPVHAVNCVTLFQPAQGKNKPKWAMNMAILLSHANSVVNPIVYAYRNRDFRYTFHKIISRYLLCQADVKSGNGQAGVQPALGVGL
In short: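 CHO cells stably transfected with human A2B receptor, grown overnight as monolayer (7500 cells/well), washed with Krebs buffer, then exposed to compounds in Krebs buffer (final DMSO 1.1%) for 20–25 min. Wells emptied, cells lysed and cAMP measured with an enzyme-fragment complementation cAMP kit for adherent cells.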

[2] = target: T2, Adenosine receptor A1 (Homo sapiens, UniProt P30542); test: Displacement of [3H]-DPCPX from human adenosine A1 receptor expressed in CHO-K1 cells after 1 hr by scintillation counting; format: cell-based
T2 sequence (P30542 whole entry): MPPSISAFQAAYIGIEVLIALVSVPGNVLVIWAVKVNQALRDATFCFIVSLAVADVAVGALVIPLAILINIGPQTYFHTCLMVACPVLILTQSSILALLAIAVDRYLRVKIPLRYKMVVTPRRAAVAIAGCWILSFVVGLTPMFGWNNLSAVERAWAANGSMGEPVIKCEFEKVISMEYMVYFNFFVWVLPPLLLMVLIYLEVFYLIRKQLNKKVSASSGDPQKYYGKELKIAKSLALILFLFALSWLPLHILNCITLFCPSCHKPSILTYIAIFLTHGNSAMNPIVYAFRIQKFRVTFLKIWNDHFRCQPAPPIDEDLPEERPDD
In short: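 Commercial human A1 membranes (10 µg/well) in HEPES 50 mM, NaCl 100 mM, MgCl2 1 mM buffer; competition against [3H]-DPCPX (4.8 nM final), 1 h at room temperature with orbital shaking. Filtration harvest on polyethyleneimine-treated (0.5%) glass-fibre plates, air-dried, scintillation counting.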

[3] = target: Adenosine receptor A2a (Homo sapiens, UniProt P29274); test: Displacement of [3H]-ZM241385 from human adenosine A2A receptor expressed in CHO-K1 cells after 1 hr by scintillation counting; format: cell-based
[4] = target: T1, Adenosine receptor A2b; test: Displacement of [3H]ZM241385 from human adenosine A2B receptor expressed in CHO cells after 1 hr by scintillation counting; format: cell-based
In short: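 Whole CHO cells expressing human A2B receptor, harvested mechanically from 80% confluent flasks, frozen, then resuspended in assay buffer on assay day. Competition against [3H]ZM241385 (30 nM final), 1 h at room temperature with shaking. Harvest on 0.5% polyethyleneimine-treated filter plates, air-dried, scintillation counting.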

[5] = Clearance in Han Wistar rat at 2.5 mg/kg, iv up to 24 hrs by LC-MS analysis; format: ADME, organism-based; set-up: dose 2.5 mg/kg, route intravenous; details: in vivo
In short: (§1)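 Male Han Wistar rats (n = 4) received a single 2.5 mg/kg intravenous tail-vein injection in DMA/PEG 400/40% HPBCD/H₂O. Plasma was sampled up to 24 h after dosing, and plasma drug levels were measured by LC–MS to derive the PK parameters.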

[6] = Volume of distribution in Han Wistar rat at 2.5 mg/kg, iv up to 24 hrs by LC-MS analysis; format: ADME, organism-based; set-up: dose 2.5 mg/kg, route intravenous; details: in vivo; in short: as §1
[7] = Extrapolated AUC in Han Wistar rat at 2.5 mg/kg, iv up to 24 hrs by LC-MS analysis; format: ADME, organism-based; set-up: time < 24 hr, dose 2.5 mg/kg, route intravenous; details: in vivo
[8] = Cmax in Han Wistar rat at 50 mg/kg, po up to 24 hrs by LC-MS analysis; format: ADME, organism-based; set-up: dose 50 mg/kg, route oral; details: in vivo
[9] = Extrapolated AUC in Han Wistar rat at 50 mg/kg, po up to 24 hrs by LC-MS analysis; format: ADME, organism-based; set-up: time < 24 hr, dose 50 mg/kg, route oral; details: in vivo
[10] = Half life in Han Wistar rat at 50 mg/kg, po up to 24 hrs by LC-MS analysis; format: ADME, organism-based; set-up: dose 50 mg/kg, route oral; details: in vivo
In short: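 Male Han Wistar rats (n = 4 per route): iv 2.5 mg/kg via tail vein in DMA/PEG 400/40% HPBCD/H2O, or po 50 mg/kg in Capmul PG8 by intubation tube. Plasma sampled up to 24 h after dosing, drug levels measured by LC–MS.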

[11] = target: T3, Adenosine receptor A3 (Homo sapiens, UniProt P0DMS8); test: Binding affinity to adenosine A3 receptor
T3 sequence (P0DMS8 whole entry): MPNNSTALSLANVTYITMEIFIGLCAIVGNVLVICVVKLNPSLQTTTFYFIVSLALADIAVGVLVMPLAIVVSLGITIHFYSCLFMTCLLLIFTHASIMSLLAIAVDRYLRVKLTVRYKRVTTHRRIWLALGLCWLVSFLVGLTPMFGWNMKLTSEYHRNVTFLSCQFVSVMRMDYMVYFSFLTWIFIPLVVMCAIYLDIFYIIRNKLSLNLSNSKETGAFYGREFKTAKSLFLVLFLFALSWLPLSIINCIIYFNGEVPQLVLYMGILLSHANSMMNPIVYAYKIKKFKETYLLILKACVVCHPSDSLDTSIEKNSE

Adenosine receptor A2a, sequence (P29274 whole entry): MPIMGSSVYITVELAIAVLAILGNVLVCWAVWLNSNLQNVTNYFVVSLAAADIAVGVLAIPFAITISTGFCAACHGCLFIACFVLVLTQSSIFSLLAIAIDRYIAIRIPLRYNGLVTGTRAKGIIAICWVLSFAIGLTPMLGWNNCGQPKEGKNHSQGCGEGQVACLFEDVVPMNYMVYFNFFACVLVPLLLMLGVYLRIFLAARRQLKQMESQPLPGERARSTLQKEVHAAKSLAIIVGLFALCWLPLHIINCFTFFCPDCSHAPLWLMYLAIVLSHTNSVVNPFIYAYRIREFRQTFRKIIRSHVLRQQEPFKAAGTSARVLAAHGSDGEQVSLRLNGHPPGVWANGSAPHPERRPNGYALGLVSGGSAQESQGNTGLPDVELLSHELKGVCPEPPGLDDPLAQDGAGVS

Row | SMILES | IC50 [1] [nM] | Ki [2] [nM] | Ki [3] [nM] | Ki [4] [nM] | also measured
1 | CCN(C(C)=O)c1ccc(OC)c2nc(NC(=O)c3ccc(C#N)cc3)sc12 | 28 | 71 | 50 | 10 | 
2 | CCN(C(C)=O)c1ccc(OC)c2nc(NC(=O)c3ccc(S(C)(=O)=O)cc3)sc12 | 36 | 390 | 92 | 19 | 
3 | CCN(C(C)=O)c1ccc(Cl)c2nc(NC(=O)c3ccc(F)cc3)sc12 | 23 | 30 | 15 |  | 
4 | COc1ccc(N(CC(=O)N(C)C)C(C)=O)c2sc(NC(=O)c3ccc(F)cc3)nc12 | 600 | 1600 | 480 |  | 
5 | CCN(C(C)=O)c1ccc(OC)c2nc(NC(=O)c3ccc(NS(C)(=O)=O)cc3)sc12 | 37 | 110 | 46 | 22 | 
6 | COc1ccc(N(CC(=O)O)C(C)=O)c2sc(NC(=O)c3ccc(F)cc3)nc12 | 6000 | 2600 | 2200 |  | 
7 | COc1ccc(NC(C)=O)c2sc(NC(=O)c3ccc(F)cc3)nc12 | 350 | 1600 | 250 | 130 | 
8 | CNC(=O)CN(C(C)=O)c1ccc(OC)c2nc(NC(=O)c3ccc(F)cc3)sc12 | 350 | 790 | 330 |  | 
9 | COc1ccc(N(CC(N)=O)C(C)=O)c2sc(NC(=O)c3ccc(F)cc3)nc12 | 60 | 560 | 160 |  | 
10 | CCN(C(C)=O)c1ccc(OC)c2nc(NC(=O)c3ccc(C(=O)N4CCN(C)CC4)cc3)sc12 | 38 | 120 | 89 | 18 | 
11 | CCN(C(C)=O)c1ccc(OC)c2nc(NC(=O)c3cnn(C)c3)sc12 | 29 |  | 41 | 19 | 

The next molecules have a lower IC50 [1] than those just listed; values first:

Row | IC50 [1] [nM] | Ki [2] [nM] | Ki [3] [nM] | Ki [4] [nM] | SMILES | also measured
12 | 21 | 160 | 76 | 7 | CCN(C(C)=O)c1ccc(OC)c2nc(NC(=O)c3ccc(C(=O)N4CCOCC4)cc3)sc12 | 
13 | 21 | 78 | 66 | 18 | CCN(C(C)=O)c1ccc(OC)c2nc(NC(=O)c3ccc(-n4cccn4)cc3)sc12 | 
14 | 21 | 100 | 51 | 8 | CCN(C(C)=O)c1ccc(OC)c2nc(NC(=O)c3ccnn3C)sc12 | clearance [5]: 46 mL/min/kg; Vd [6]: 3 L/kg; AUC at 24 h [7]: 929 ng·h/mL; Cmax [8]: 7420 ng/mL; AUC at 24 h [9]: 74400 ng·h/mL; half-life [10]: 126 min; Ki [11]: 80 nM
15 | 21 | 185 | 84 |  | CCN(C(C)=O)c1ccc(OC)c2nc(NC(=O)c3ccc(C(=O)NC)cc3)sc12 | 
16 | 21 |  |  |  | CCN(C(C)=O)c1ccc(OC)c2nc(NC(=O)c3cn[nH]c3)sc12 | 
17 | 16 | 300 | 100 | 4 | CCN(C(C)=O)c1ccc(OC)c2nc(NC(=O)c3ccc(C(=O)N4CCCCC4)cc3)sc12 | 
18 | 7 | 35 | 18 |  | CCN(C(C)=O)c1ccc(OC)c2nc(NC(=O)c3cc[nH]c3)sc12 | 
